Experimental data published in PubChem BioAssay.
Active and inactive are the calls of the source.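 How the source made its calls, unless noted: active means viability loss from added drug above about 55%, and viability with drug at most 40%, in both replicates (limit read from the data, passing the limit was not always enough); inconclusive means both conditions met in only one replicate; inactive means neither replicate meets both conditions.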

Legend:
[1] = reduced viability of SK-BR-3 breast cancer cells – cell-based, 24 h, human, pilot screen (AID 572;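 active means viability at or below 10% of carrier control in both of two separate runs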;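 further: compound exposure lasted between 18 and 24 h rather than exactly 24 h; 100% = carrier-treated control wells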); settings: SK-BR-3 viability, CellTiter-Glo luminescence, at 10 µM, stronger effect = lower value
[2] = HUVEC growth inhibition – cell-based, human, primary screen (AID 575;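 active means viability at or below 30% in both replicate assays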;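 further: 100% = median of untreated cell wells with 0.1% DMSO on each plate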); settings: HUVEC proliferation, CellTiter-Glo luminescence, 72 h; at 10 µM; stronger effect = lower value
In short: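 System – primary HUVEC, no more than 12 passages · Medium – Low-serum (2% FBS) EBM, supplemented · Times – 72 h exposure, 37 °C, 5% CO2, 30 min RT equilibration · Measured by – luminescent ATP assay · Read-out – % viability relative to median vehicle-well signal on each plate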

[3] = H69AR cell proliferation blockers – human, duplicate replicates, primary screen (AID 580;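 active means viability at or under a set limit in both replicates, limit being median viability minus 3 SD, cut at about 48% in these data, passing the limit was not always enough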;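 further: 100% = mean luminescence of untreated wells and 0% = no signal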); settings: H69AR lung tumor cells viability, ATP luminescence, 72 h; at 10 µM; stronger effect = lower value
[4] = MRP1 drug-resistance reversers in H69AR cells – cell-based, doxorubicin co-treatment, pilot screen (AID 601); settings: CellTiter-Glo, 72 h, at 10 µM; for differential viability (reversal): stronger effect = higher value
[5] = yeast transport mutant growth inhibition pilot in 384-well plates, post-Golgi transport modulator project (AID 636; in the data active means inhibition above about 31%); settings: absorbance 615 nm, about 18 h, stronger effect = higher value
[6] = growth suppression of yeast trafficking mutant, preliminary HTS, modulators of trafficking downstream of Golgi apparatus project, 1536-format plate, OD 615 nm (AID 637; in the data active means inhibition above about 30%); settings: yeast transport mutant growth, absorbance 615 nm, 18 h; stronger effect = higher value
[7] = H69AR cells + 2 uM doxorubicin, measured here: viability with 2 uM doxorubicin, stronger effect = lower value
[8] = H69AR cells, compound alone cytotoxicity

Structure (SMILES) | viability [1] | viability [2] | viability [3] | differential viability (reversal) ([4]; H69AR cells + 2 uM doxorubicin) | viability [4, 7] | viability [4, 8] | inhibition [5] | inhibition [6]
Cc1ccc(C(O)c2nc3ccccc3n2C(C)C)cc1 (centres undefined) | 62% (inactive) | 101% (inactive) | 91.5% (inactive) | 3.7% (inactive) | 87.8% | 91.5% | -7.53% (inactive) | -5.82% (inactive)
CC(=O)Nc1cc(NC(C)=O)cc(C(=O)OCC(=O)N2CC(C)OC(C)C2)c1 (centres undefined) | 94% (inactive) | 99.9% (inactive) | 102% (inactive) | 8.29% (inactive) | 94.1% | 102% | -6.62% (inactive) | -3.64% (inactive)
COC(=O)CCn1nnc(-c2ccc(C)cc2)n1 | 90% (inactive) | 109% (inactive) | 94.1% (inactive) | 3.69% (inactive) | 90.4% | 94.1% | -6% (inactive) | -2.91% (inactive)
COC(=O)C1CCN(C(=O)CN2C(=O)NC(CCc3ccccc3)C2=O)CC1 (centres undefined) | 119% (inactive) | 94.2% (inactive) | 91.7% (inactive) | 0.73% (inactive) | 90.9% | 91.7% | -1.92% (inactive) | 3.87% (inactive)
CN(CCNC(=O)c1ccc(N2CCCC2=O)cc1)CCc1ccccc1 | 72% (inactive) | 99% (inactive) | 101% (inactive) | 8.74% (inactive) | 92.6% | 101% | -7.95% (inactive) | 4.36% (inactive)
COc1ccc(-c2oc3ncn(CCN4CCOCC4)c(=N)c3c2-c2ccc(OC)cc2)cc1 | 82% (inactive) | 88.9% (inactive) | 24% (active) | 2.45% (inactive) | 21.5% | 24% | -4.73% (inactive) | -2.55% (inactive)
CCN1C(=O)/C(=C/N(C)c2ccccc2)OC1=S | 97% (inactive) | 91.5% (inactive) | 93.7% (inactive) | -0.96% (inactive) | 94.7% | 93.7% | -2.6% (inactive) | 8.18% (inactive)
O=C(CSc1nnc(-c2ccco2)n1CC1CCCO1)N1CCCCC1 (centres undefined) | 94% (inactive) | 106% (inactive) | 97.6% (inactive) | 4.84% (inactive) | 92.7% | 97.6% | -3.6% (inactive) | 0.36% (inactive)
Cc1cc(NC(=O)CSc2nc(C3CCCCC3)nc3ccccc23)no1 | 101% (inactive) | 99.8% (inactive) | 80% (inactive) | 16.2% (inactive) | 63.9% | 80% | -0.8% (inactive) | -2% (inactive)
O=C(NCc1ccccc1)c1cc(-c2ccco2)on1 | 111% (inactive) | 100% (inactive) | 94% (inactive) | 16.6% (inactive) | 77.3% | 94% | -0.13% (inactive) | 4.59% (inactive)
Nc1nnnn1NCc1cccc(OCc2ccccc2)c1 | 112% (inactive) | 88.8% (inactive) | 104% (inactive) | 15.4% (inactive) | 89% | 104% | -7.95% (inactive) | 3.71% (inactive)
CCN(CC)CCOC(=O)C1(c2ccc(OC)c(OC)c2)CCCC1 | 89% (inactive) | 99.6% (inactive) | 82.7% (inactive) | 2.25% (inactive) | 80.5% | 82.7% | -5.14% (inactive) | 1.45% (inactive)
c1ccc(-c2nc3cnccn3c2Nc2ccc3c(c2)OCCO3)cc1 | 96% (inactive) | 107% (inactive) | 91.5% (inactive) | 38.5% (inactive) | 52.9% | 91.5% | -5.47% (inactive) | -1.27% (inactive)
c1ccc(-c2cc(CSc3nc4ccccc4[nH]3)on2)cc1 | 94% (inactive) | 91.8% (inactive) | 102% (inactive) | 15.5% (inactive) | 86.5% | 102% | -6.13% (inactive) | 3.09% (inactive)
COc1ccccc1CNC(=O)Nc1cccs1 | 126% (inactive) | 63.8% (inactive) | 72.1% (inactive) | 5.65% (inactive) | 66.5% | 72.1% | -0.78% (inactive) | 4.1% (inactive)
COc1ccc(CC(=O)Nc2c3c(nn2-c2cccc(Cl)c2)CS(=O)C3)cc1 (centres undefined) | 111% (inactive) | 95.6% (inactive) | 104% (inactive) | 14.5% (inactive) | 89.5% | 104% | -2.73% (inactive) | -1.97% (inactive)
c1cnc(NCCNc2ncccn2)nc1 | 98% (inactive) | 112% (inactive) | 99.8% (inactive) | 10.7% (inactive) | 89% | 99.8% | -8.4% (inactive) | -3.82% (inactive)
Cc1ccc2nc(-c3ccc(S(=O)(=O)N4CCOCC4)cc3)cn2c1 | 138% (inactive) | 108% (inactive) | 105% (inactive) | 6.21% (inactive) | 98.5% | 105% | -1.17% (inactive) | -1.48% (inactive)
Brc1ccc2[nH]c3nc(SCCN4CCOCC4)nnc3c2c1 | 100% (inactive) | 89.8% (inactive) | 87% (inactive) | 10.9% (inactive) | 76.2% | 87% | 2.21% (inactive) | 11.6% (inactive)
COc1nc(NCCc2ccc(OC)c(OC)c2)nc(NC(C)(C)CO)n1 | 96% (inactive) | 113% (inactive) | 95.5% (inactive) | 7.75% (inactive) | 87.8% | 95.5% | -3.38% (inactive) | -1.31% (inactive)
CCC(C(=O)OCCN(CC)CC)c1ccccc1 (centres undefined) | 114% (inactive) | 86.8% (inactive) | 86.7% (inactive) | -0.8% (inactive) | 87.5% | 86.7% | -1.56% (inactive) | 2.33% (inactive)
COc1cccc(NC(=O)c2ccccc2NS(C)(=O)=O)c1 | 86% (inactive) | 91.8% (inactive) | 91.9% (inactive) | 4.45% (inactive) | 87.5% | 91.9% | -5.89% (inactive) | -3.45% (inactive)
O=C1C(Cl)=C(NCC2CCCO2)C(=O)N1CCc1ccccc1 (centres undefined) | 75% (inactive) | 111% (inactive) | 87.4% (inactive) | 8.39% (inactive) | 79% | 87.4% | -0.82% (inactive) | -4.03% (inactive)
